What was measured:
[1] = target: Nitric oxide synthase 1 (Rattus norvegicus) (UniProt P29476); test: In vitro percent inhibition of rat cerebellar neuronal nitric oxide synthase at a concentration of 100 uM
Method in brief: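 Rat cerebellar homogenate nNOS, assayed as L-[3H]arginine to L-[3H]citrulline conversion (1 mM CaCl2, 200 μM β-NADPH, 0.88 μM L-arginine, 0.12 µM L-[3H]arginine, 15 min, 37 °C). Compound at 100 µM in ethanol or DMSO vehicle. Result given as % inhibition.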

Nitric oxide synthase 1 [2] = target: T1, Nitric oxide synthase 1 (Rattus norvegicus, UniProt P29476); test: In vitro inhibitory concentration against rat cerebellar neuronal nitric oxide synthase
T1 sequence (P29476 whole entry): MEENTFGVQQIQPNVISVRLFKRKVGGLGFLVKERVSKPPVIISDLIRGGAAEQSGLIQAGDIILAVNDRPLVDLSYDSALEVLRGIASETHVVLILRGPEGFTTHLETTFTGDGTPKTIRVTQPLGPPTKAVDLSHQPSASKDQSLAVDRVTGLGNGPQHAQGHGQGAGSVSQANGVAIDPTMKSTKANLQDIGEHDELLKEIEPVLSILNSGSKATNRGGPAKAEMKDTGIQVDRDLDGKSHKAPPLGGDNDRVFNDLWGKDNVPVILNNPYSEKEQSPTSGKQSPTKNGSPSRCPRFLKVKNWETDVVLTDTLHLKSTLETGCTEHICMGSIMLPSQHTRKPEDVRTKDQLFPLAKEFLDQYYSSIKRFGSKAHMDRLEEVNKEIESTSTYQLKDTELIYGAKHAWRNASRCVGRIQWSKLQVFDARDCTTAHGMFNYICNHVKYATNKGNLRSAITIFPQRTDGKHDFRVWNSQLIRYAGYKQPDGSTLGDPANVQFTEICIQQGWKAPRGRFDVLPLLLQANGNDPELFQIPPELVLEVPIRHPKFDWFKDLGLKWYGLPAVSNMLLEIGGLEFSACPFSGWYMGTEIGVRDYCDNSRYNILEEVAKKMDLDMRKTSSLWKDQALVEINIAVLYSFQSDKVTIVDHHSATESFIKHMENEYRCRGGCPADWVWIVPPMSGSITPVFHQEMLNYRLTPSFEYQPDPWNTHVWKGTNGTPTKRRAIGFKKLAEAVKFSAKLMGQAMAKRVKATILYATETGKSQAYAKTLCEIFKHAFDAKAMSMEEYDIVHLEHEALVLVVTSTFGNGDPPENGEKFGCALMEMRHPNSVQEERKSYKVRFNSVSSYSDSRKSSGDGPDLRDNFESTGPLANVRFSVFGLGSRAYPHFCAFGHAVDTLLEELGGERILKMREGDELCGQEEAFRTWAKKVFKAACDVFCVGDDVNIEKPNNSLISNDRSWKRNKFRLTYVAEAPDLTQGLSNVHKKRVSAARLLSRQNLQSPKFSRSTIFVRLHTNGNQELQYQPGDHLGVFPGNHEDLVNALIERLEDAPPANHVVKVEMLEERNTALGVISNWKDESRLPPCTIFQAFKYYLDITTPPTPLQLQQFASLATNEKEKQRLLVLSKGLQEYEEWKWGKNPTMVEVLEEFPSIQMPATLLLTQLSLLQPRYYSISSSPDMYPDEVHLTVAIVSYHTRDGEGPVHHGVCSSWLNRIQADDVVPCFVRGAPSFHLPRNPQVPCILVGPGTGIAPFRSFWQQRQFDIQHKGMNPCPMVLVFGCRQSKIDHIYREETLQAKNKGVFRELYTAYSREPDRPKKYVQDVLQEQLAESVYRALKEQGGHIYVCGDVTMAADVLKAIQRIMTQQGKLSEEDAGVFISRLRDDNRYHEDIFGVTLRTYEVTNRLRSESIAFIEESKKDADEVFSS

Nitric oxide synthase 1 [3] = target: T1, Nitric oxide synthase 1; test: In vitro inhibitory concentration against rat cerebellar neuronal nitric oxide synthase; no effect
Method in brief: (§1)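 Rat cerebellum homogenate nNOS. L-[3H]arginine to L-[3H]citrulline conversion with 1 mM CaCl2, 200 μM β-NADPH, 0.88 μM L-arginine and 0.12 µM L-[3H]arginine, 15 min at 37 °C. Vehicle ethanol or DMSO 0.4–0.8%. IC50 from inhibition curves at 0.1, 1, 10 and 100 µM. Mean ± SEM, 1–6 experiments.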

Mus musculus [4] = test: Effect of l-Arginine on Antinociceptive activity in mice(ip) at a dose of 50 mg/kg (p<0.05); type: functional
Mus musculus [5] = test: Antinociceptive activity in Writhing test in mice(ip) at a dose of 10 mg/kg (p<0.05); type: functional
Mus musculus [6] = test: Antinociceptive activity in Writhing test in mice(ip) at a dose of 50 mg/kg (p<0.001); type: functional
Mus musculus [7] = test: Antinociceptive activity in Writhing test in mice(ip) at a dose of 25 mg/kg (p<0.05); type: functional
[8] = target: Nitric oxide synthase 1 (Rattus norvegicus) (UniProt P29476); test: Ex vivo inhibition of rat cerebellar neuronal nitric oxide synthase after intraperitoneal administration in rats.; type: functional, organism-based; conditions: concentration not given here
Method in brief: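 Rats, n=6, received 50 mg/kg ip in arachis oil. Cerebellum removed 30 min later. nNOS activity measured ex vivo as L-[3H]arginine to L-[3H]citrulline conversion. Expressed as % inhibition.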

Nitric oxide synthase 1 [9] = target: T1, Nitric oxide synthase 1; test: In vitro inhibitory concentration against rat cerebellar neuronal nitric oxide synthase; No effect; method in brief: as §1
Mus musculus [10] = test: Antinociceptive activity in Writhing test in mice(ip) at a dose of 15 mg/kg (p<0.001)

Chain of Nitric oxide synthase 1 (Rattus norvegicus) (P29476 whole entry): as above

SMILES	inhibition [1] [%]	IC50 (Nitric oxide synthase 1 [2]) [µM]	further results
Oc1cccc2cn[nH]c12	7	> 100	–
c1ccc(COc2cccc3c[nH]nc23)cc1	0	–	IC50 (Nitric oxide synthase 1 [3]): Not Active
COc1cccc2c[nH]nc12	80	6.3	No. of writhes (Mus musculus [4]): 10.6; No. of writhes (Mus musculus [5]): 15.4; No. of writhes (Mus musculus [6]): 4.7; No. of writhes (Mus musculus [7]): 12.2
CCOc1cccc2c[nH]nc12	50	100	–
COc1ccc2[nH]ncc2c1	25	> 100	–
Clc1ccc2cn[nH]c2c1	–	28	–
O=[N+]([O-])c1cccc2cn[nH]c12 [7-NITROINDAZOLE]	–	–	No. of writhes (Mus musculus [6]): 6.2; inhibition [8]: 92%
Fc1ccc2[nH]ncc2c1	–	> 100	–
COc1ccc2c[nH]nc2c1	0	–	IC50 (Nitric oxide synthase 1 [9]): Not Active
Cc1ccc2cn[nH]c2c1	–	> 100	–
COc1cccc2c(I)[nH]nc12	0	–	IC50 (Nitric oxide synthase 1 [3]): Not Active
CC(=O)Oc1ccccc1C(=O)O [ASPIRIN]	–	–	No. of writhes (Mus musculus [10]): 3.5
FC(F)(F)c1ccccc1-n1ccnc1	–	30	inhibition [8]: 45%
Brc1ccc2[nH]ncc2c1	–	75	–
COc1cccc2[nH]ncc12	30	> 100	–

Reference: ChEMBL document CHEMBL1134250, “Inhibition of neuronal nitric oxide synthase by 7-methoxyindazole and related substituted indazoles” (Bioorg Med Chem Lett, 2001)
